Laboratory results from ChEMBL document CHEMBL1240360, “TMC278, a next-generation nonnucleoside reverse transcriptase inhibitor (NNRTI), active against wild-type and NNRTI-resistant HIV-1” (Antimicrob Agents Chemother, 2010).

Legend:
[1] = tested on: Human immunodeficiency virus 1; test: Antiviral activity against Human immunodeficiency virus 1 group M subtype F1 assessed as days to viral replication breakthrough at 40 nM by cell based assay; type: functional
[2] = tested on: Human immunodeficiency virus 1; test: Antiviral activity against Human immunodeficiency virus 1 group M subtype A1 assessed as days to viral replication breakthrough at 40 nM by cell based assay; type: functional
[3] = tested on: Human immunodeficiency virus 1; test: Antiviral activity against Human immunodeficiency virus 1 group M subtype A1 assessed as days to viral replication breakthrough at 200 nM by cell based assay; type: functional
[4] = tested on: Human immunodeficiency virus 1; test: Antiviral activity against Human immunodeficiency virus 1 group M subtype AE assessed as days to viral replication breakthrough at 200 nM by cell based assay; type: functional
[5] = tested on: Human immunodeficiency virus 1; test: Antiviral activity against Human immunodeficiency virus 1 group M subtype BG assessed as days to viral replication breakthrough at 40 nM by cell based assay; type: functional
[6] = tested on: MT4; test: Cytotoxicity against human MT4 cells by cell based assay
In short: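 Cytotoxicity in MT4 cells from cell-based assays gave a 50% cytotoxic concentration, reported as a median with first- to third-quartile values over the stated number of experiments.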

[7] = tested on: Human immunodeficiency virus 1; test: Antiviral activity against Human immunodeficiency virus 1 group M subtype D assessed as days to viral replication breakthrough at 10 nM by cell based assay; type: functional
[8] = tested on: Human immunodeficiency virus 1; test: Antiviral activity against Human immunodeficiency virus 1 subtype A isolate 92RW020 infected in human PBMC cells by cell based assay; details: Human immunodeficiency virus 1, subtype A isolate 92RW020, PBMC
[9] = tested on: Human immunodeficiency virus 1; test: Antiviral activity against Human immunodeficiency virus 1 subtype E isolate 92TH006 infected in human PBMC cells by cell based assay; details: Human immunodeficiency virus 1, subtype E 92TH006, PBMC
[10] = tested on: Human immunodeficiency virus 1; test: Antiviral activity against Human immunodeficiency virus 1 subtype BG infected in human MT4 cells assessed as reduction in virus induced cytopathicity; type: functional, organism-based
In short: (§1)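 Recombinant viruses were made by recombining patient-derived HIV-1 RT-PR sequences into an RT-PR-deleted HXB2 proviral clone transfected into MT4 cells. Subtype was assigned from PR/RT sequence by Smith-Waterman alignment to HXB2. MT4 cells (1.5 × 10^5/ml) were infected at MOI 0.01 with serially diluted compound for 5 days at 37°C. Viability was read by MTT and EC50 derived.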

[11] = tested on: Human immunodeficiency virus 1; test: Antiviral activity against Human immunodeficiency virus 1 group M subtype G assessed as days to viral replication breakthrough at 40 nM by cell based assay; type: functional
[12] = tested on: Human immunodeficiency virus 1; test: Antiviral activity against Human immunodeficiency virus 1 group M subtype G assessed as days to viral replication breakthrough at 10 nM by cell based assay; type: functional
[13] = tested on: Human immunodeficiency virus 1; test: Antiviral activity against Human immunodeficiency virus 1 subtype B isolate 93BR021 infected in human PBMC cells by cell based assay; details: Human immunodeficiency virus 1, subtype B isolate 93BR021, PBMC
[14] = tested on: Human immunodeficiency virus 1; test: Antiviral activity against Human immunodeficiency virus 1 subtype C isolate 92BR025 infected in human PBMC cells by cell based assay; details: Human immunodeficiency virus 1, subtype C isolate 92BR025, PBMC
[15] = tested on: Human immunodeficiency virus 1; test: Antiviral activity against Human immunodeficiency virus 1 group M subtype D assessed as days to viral replication breakthrough at 200 nM by cell based assay; type: functional
[16] = tested on: Human immunodeficiency virus 2; test: Antiviral activity against Human immunodeficiency virus 2 ROD infected in human MT4 cells assessed as reduction in virus induced cytopathicity; type: functional, organism-based; details: Human immunodeficiency virus 2, ISOLATE ROD
In short: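 MT4 cells (1.5 × 10^5/ml) infected with HIV (MOI 0.01) were added to serial compound dilutions and incubated 5 days at 37°C in 5% CO2. Protection from virus-induced cell death was read by MTT tetrazolium colorimetry, giving an EC50 in micromolar.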

[17] = tested on: Human immunodeficiency virus 1; test: Antiviral activity against Human immunodeficiency virus 1 subtype F isolate 93BR020 infected in human PBMC cells by cell based assay; details: Human immunodeficiency virus 1, subtype F isolate 93BR020, PBMC
[18] = tested on: Human immunodeficiency virus 1; test: Antiviral activity against Human immunodeficiency virus 1 group M subtype F1 assessed as days to viral replication breakthrough at 10 nM by cell based assay; type: functional
[19] = tested on: Human immunodeficiency virus 1; test: Antiviral activity against Human immunodeficiency virus 1 3B infected in human MT4 cells assessed as reduction in virus induced cytopathicity; type: functional, organism-based
In short: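 MT4 cells (1.5 × 10^5/ml) infected with HIV-1 IIIB at MOI 0.01 and added to serially diluted compound. Cultures incubated 5 days at 37°C under 5% CO2. Cell viability, as protection from virus-induced killing, read by MTT tetrazolium colorimetry. EC50 reported as median with first to third quartiles over n experiments.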

[20] = tested on: Human immunodeficiency virus 1; test: Antiviral activity against Human immunodeficiency virus 1 subtype F isolate 93BR019 infected in human PBMC cells by cell based assay; details: Human immunodeficiency virus 1, subtype F isolate 93BR019, PBMC
[21] = tested on: Human immunodeficiency virus 1; test: Antiviral activity against Human immunodeficiency virus 1 subtype D infected in human MT4 cells assessed as reduction in virus induced cytopathicity; type: functional, organism-based; in short: as §1
[22] = tested on: Human immunodeficiency virus 1; test: Antiviral activity against Human immunodeficiency virus 1 group M subtype B assessed as days to viral replication breakthrough at 10 nM by cell based assay; type: functional
[23] = tested on: Human immunodeficiency virus 1; test: Antiviral activity against Human immunodeficiency virus 1 subtype AE infected in human MT4 cells assessed as reduction in virus induced cytopathicity; type: functional, organism-based; in short: as §1
[24] = tested on: Human immunodeficiency virus 1; test: Antiviral activity against Human immunodeficiency virus 1 group M subtype G assessed as days to viral replication breakthrough at 200 nM by cell based assay; type: functional
[25] = tested on: Human immunodeficiency virus 1; test: Antiviral activity against Human immunodeficiency virus 1 subtype E isolate 93TH073 infected in human PBMC cells by cell based assay; details: Human immunodeficiency virus 1, subtype E 93TH073, PBMC
[26] = tested on: Human immunodeficiency virus 1; test: Antiviral activity against Human immunodeficiency virus 1 subtype F1 infected in human MT4 cells assessed as reduction in virus induced cytopathicity; type: functional, organism-based; details: Human immunodeficiency virus 1, subtype F1, MT4; in short: as §1
[27] = tested on: Human immunodeficiency virus 1; test: Antiviral activity against Human immunodeficiency virus 1 subtype AG infected in human MT4 cells assessed as reduction in virus induced cytopathicity; type: functional, organism-based; in short: as §1

## Cc1cc(/C=C/C#N)cc(C)c1Nc1ccnc(Nc2ccc(C#N)cc2)n1 [RILPIVIRINE]
[1]
  Activity: > 31 days
[2]
  Activity: > 31 days
[3]
  Activity: > 31 days
[4]
  Activity: > 31 days
[5]
  Activity: 13 days
[6]
  Activity: 5.91 µM
[7]
  Activity: 20 days
[8]
  EC50: 0.07 nM
[9]
  EC50: 0.08 nM
[10]
  EC50: 0.22 nM
[11]
  Activity: > 31 days
[12]
  Activity: > 31 days
[13]
  EC50: 0.23 nM
[14]
  EC50: 0.33 nM
[15]
  Activity: > 31 days
[16]
  EC50: 5.22 µM
[17]
  EC50: 0.16 nM
[18]
  Activity: > 31 days
[19]
  EC50: 0.73 nM
[20]
  EC50: 0.95 nM
[21]
  EC50: 0.3 nM
[22]
  Activity: 7 days
[23]
  EC50: 0.21 nM
[24]
  Activity: > 31 days
[25]
  EC50: 0.07 nM
[26]
  EC50: 0.21 nM
[27]
  EC50: 0.13 nM
